SUMO Mot1 rescue: yeast Mot1-301 growth rescue at high temperature, primary screen, SUMOylation pathway inhibitor project, S. cerevisiae, ATP luminescence, 38.5C. actives 1% (n = 320,000). growth rescue, % at 18.8 µM. S. cerevisiae Mot1-301 growth rescue; percent above DMSO median, 100 means doubled;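 active = every valid replicate shows activation above 250% relative to neutral control wells; inactive = the rest, any valid replicate at or below 250%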;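 note: OY570 slx delta 5 strain wells were the positive control but not used for scaling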
T cruzi inh: inhibitors of intracellular T. cruzi growth, primary screen, luminescence, NIH3T3 host cells | T. cruzi beta-gal in NIH3T3, 90 h | inhibition, % (no concentration beside the values) | actives 1.4% (n = 300,000) | AID 1885, 2009;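 active = mean inhibition across valid replicates above about 55%, limit read from the data; inconclusive = mean below that limit but half or more replicates reach it; inactive = mean below it, under half of replicates reach it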;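 note: signal also drops with host cell toxicity which is not excluded here; 0% = plate median of DMSO wells and 100% = zero luminescence signal; higher percent means less beta-gal luminescence so fewer parasites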
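System – NIH/3T3 host cells with β-galactosidase reporter T. cruzi · Doses – single 50 nL compound addition per well in DMSO · Reagent – 5000 T. cruzi trypomastigotes/well · Medium – Low-serum DMEM with 2% FBS · Timing – ≥90 h infection period, 3 h prior cell attachment · Evaluation – parasite load inhibition, % · Technique – GalScreen luminescence, 60 min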
CSC inhib: cancer stem cell viability inhibitors, primary screen, luminescence; AID 2717, 2010; inhibition, % at 7.5 µM; actives 1.1% (n = 300,000); cancer stem cell-like cells viability; in the data active = inhibition above about 75%; inconclusive = no clear call, values can overlap the other calls; tested in HMLE shEcad cells
WT yeast gro inh: growth inhibition of WT strain, primary screen, mitochondrial fusion inhibitor project, WT and mutant strains, chemical genetic; mitochondrial fusion phenotypic screen; inhibition, % at 10 µM; actives 2.1% (n = 190,000); in the data active = inhibition above about 58%; tested in S. cerevisiae
Beta apoptosis: inhibitors of cytokine-induced beta cell apoptosis, primary screen, luminescence; actives 0.8% (n = 300,000); INS-1E cytokine-induced death, ATP luminescence, 48 h; percent of positive-control rescue, neutral wells zero; protection from apoptosis, % (no concentration beside the values);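 active = Every replicate reaches about 75%, or at least half do and their mean reaches it too, limit read from the data; inconclusive = At least half of replicates reach the limit but their mean does not; inactive = Under half of replicates reach the limit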;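 note: 0% = cytokine-treated negative control wells and 100% = positive control rescue; higher means more ATP so stronger rescue from cytokine killing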
Efflux pump mplx: inhibitors of Candida efflux pumps in yeast, primary screen, S. cerevisiae, Nile Red, multiplex; S. cerevisiae Candida pump triplex; inhibition, % at 10 µM; AID 485275, 2010; actives 0.44% (n = 330,000);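 active = plate passing quality check with inhibition over a set limit, or well fluorescence over plate mean plus 4 SD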;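 note: Nile Red retained in pooled yeast measured as flow cytometry median fluorescence; 0% = buffer negative control and 100% = Enniatin B positive control; higher means more Nile Red kept so more efflux inhibition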
Numbers without * were called inactive; u = inconclusive; x = no result shown. Hits are enriched below; roughly 4.8% of the tested compounds scored in any of these assays.

SMILES	SUMO Mot1 rescue	T cruzi inh	CSC inhib	WT yeast gro inh	Beta apoptosis	Efflux pump mplx
COc1cccc(Nc2nc(-c3cccs3)nc3ccccc23)c1	-10	37	89*	66*	6	0
O=C(c1cccs1)N(Cc1nc2sc3c(c2c(=O)[nH]1)CCCC3)C1CCCC1	-1	16	1	61*	1	0
COc1ccc(C2C(C(C)=O)=C(O)C(=O)N2c2ccccn2)cc1 (configuration not stated)	-9	-8	-11	x	1	0
CCOc1ccccc1CN1CCNC(=O)C1CC(=O)NCc1ccccn1 (configuration not stated)	-1	0	-11	x	0	0
CCn1nc(C(=O)N2CCN(Cc3nc4ccccc4s3)CC2)c2ccccc2c1=O	-1	x	x	x	-4	0
O=S(=O)(c1cccc(S(=O)(=O)N2CCCC2)c1)N1CCCCC1	-20	-4	x	x	-11	0
CCOc1ccc(S(=O)(=O)NCCC(=O)NCC2(N3CCCCC3)CCCCC2)cc1	-9	-4	-1	x	x	0
CCOc1ccc(-n2c(-c3ccccc3)c[n+]3c2CCCCC3)cc1	8	60*	23	2	99*	0
CC(C)c1ccc(NC(=S)NCc2ccc3c(c2)OCO3)cc1	8	2	12	67*	-5	0
COc1ccc(NC(C)=O)cc1C#N	x	-9	x	-2	-2	0
CC(=O)c1ccc(N2CCN(CN3C(=O)CC4(CCCC4)C3=O)CC2)c(F)c1	9	9	24	x	0	1
Cc1cccc(NC(=O)c2cc([N+](=O)[O-])ccc2Cl)c1O	-8	-10	7	5	3	0
COc1ccc(C(C(=O)NCC2CCCO2)N(C(=O)c2snc(C(N)=O)c2N)c2ccc(C)cc2)cc1OC (configuration not stated)	x	-11	x	x	x	x
Cc1ccc(S(=O)(=O)CNC(=S)c2cccc(Cl)c2)cc1	-10	-17	1	69*	-10	0
COCCCn1c(SCC(=O)NC(C)(C)C)nnc1-c1ccccc1	-23	-5	-4	66*	-1	0
COc1ccc(N2CCN(C(=O)c3ccc4c(c3)[nH]c(=S)n3c5ccccc5nc43)CC2)cc1	4	4	17	-6	3	0
CCCCOc1ccc(S(=O)(=O)N2CCN(c3ccc(N4CCN(CC)CC4)nn3)CC2)cc1	x	30	95*	x	x	0
O=C(NC(NC(=S)Nc1cccc(Cl)c1)C(Cl)(Cl)Cl)OCc1ccccc1 (configuration not stated)	2	7	116*	50	19	0
Cc1ccccc1C(=O)N1CCC(C(=O)N2CCN(S(=O)(=O)c3ccccc3F)CC2)CC1	4	-12	-5	13	-2	0
Cc1cc(Br)c(NC(=O)CSc2n[nH]c(N)n2)c(Br)c1	-12	x	3	x	-3	-1
Cc1cc(NC(=O)/C=C/c2ccc(F)cc2)n(-c2nc3ccccc3[nH]2)n1	-10	17	2	3	40	0
O=C(Nc1nc2c(F)cc(F)cc2s1)C1CC1	3	58*	5	x	2	0
COc1ccc(CNC(=O)COC(=O)[C@H](Cc2ccccc2)NC(=O)c2cccs2)cc1	-1	x	-12	x	-1	0
O=C(Nc1nc(-c2ccccn2)cs1)c1cc(S(=O)(=O)N2CCOCC2)ccc1F	x	x	x	x	x	0
Cc1ccc(C)c(S(=O)(=O)N2CCN(C(=O)CSc3ccccc3F)CC2)c1	-10	-2	-6	x	-5	0
SMILES	SUMO Mot1 rescue	T cruzi inh	CSC inhib	WT yeast gro inh	Beta apoptosis	Efflux pump mplx
O=C(C1CCCCC1)N(CCN1CCCC1)c1nc2ccccc2s1	-9	57*	x	18	x	0
COC(=O)C1C(=O)C2=C(CC1C)NC(=O)CC2c1cccc(C)c1 (configuration not stated)	-20	2	101*	-6	13	0
CCC1Oc2ccc(C)cc2N(CC(=O)N(Cc2ccc(C)o2)C2CCCC2)C1=O (configuration not stated)	-19	6	-1	65*	8	1
COc1ccc([C@@H]2[C@@H]3C(=O)N(C(C)(C)C)C(=O)[C@@H]3[C@]3(C)C(=O)N(c4cccc(C)c4)C(=O)N23)cc1	280*	-12	0	x	-12	0
CCCCNC(=O)Cc1cc(=O)[nH]c(=O)[nH]1	-3	-9	10	-7	1	0
Cc1ccc2c(c1)N(C(=O)CCC(=O)NCCCN1CCC(Cc3ccccc3)CC1)CCO2	11	-10	3	x	99*	0
Cc1cc(/C=N/n2cnnc2)c(C)n1-c1ccc(OCc2ccc(Cl)cc2)cc1	-14	13	46	66*	122*	0
CCc1ccc(NC(=O)C2CCCCC2C(=O)O)cc1 (configuration not stated)	4	-2	0	-16	6	0
Cc1cc(NC(=S)N(Cc2ccc(Cl)cc2)Cc2ccc(C(=O)O)cc2)ccc1Cl	5	7	5	71*	-2	0
Cn1c(C(=O)NN)cc2cc(OCc3ccccc3)ccc21	7	5	-2	x	1	0
CC1CCN(c2ccc(NC(=O)c3ccc(Br)o3)cc2)CC1	19	10	2	x	9	-1
C/C=C(\C)CN1CCN(c2cc(C)ccc2C)CC1	-2	9	5	59*	-7	0
O=C(O)c1cnn(-c2nc(-c3cccc([N+](=O)[O-])c3)cs2)c1C(F)(F)F	155	5	4	x	5	0
CCCCNC(=S)Nc1ccccc1Cc1ccccc1	21	-1	-8	73*	19	0
CN1CCN(C(=O)c2ccc(-n3cccn3)nc2)CC1	-15	-17	-15	-5	-2	0
CC(=O)NC1=C(C#N)C(c2ccccc2)c2c(ccc3ccccc23)O1 (configuration not stated)	-12	-21	78*	21	-5	0
CCOc1ccc(-n2c(SCc3nc(-c4ccc(C)cc4)no3)nnc2-c2ccncc2)cc1	-4	58*	-8	31	0	0
CC(C)c1ccc2c(c1)C(N1CCNCC1)Cc1ccc(F)cc1S2 (configuration not stated)	379	x	102*	x	116*	0
O=C(COC(=O)C1CC(O)CN1S(=O)(=O)c1ccccc1[N+](=O)[O-])c1ccc[nH]1 (configuration not stated)	-12	x	-8	x	-9	0
CCOC(=O)CSc1nc(-c2cccs2)nc2c1c(=O)n(C)c(=O)n2C	2	-4	-1	x	-7	0
COc1ccc(CNC(=O)CSc2n[nH]c(C)c2[N+](=O)[O-])cc1	0	-8	-21	-3	-7	0
Cc1ccc(NS(=O)(=O)c2cc([N+](=O)[O-])ccc2NNC(=S)Nc2cccc(Cl)c2)c(C)c1	2	18	100*	24	7	0
O=c1cc(NS(=O)(=O)c2ccccc2)nc(SCc2ccc(Cl)cc2)[nH]1	-13	x	88*	-10	5	0
Cc1nc(NC(=O)c2ccccc2)sc1-c1csc(NCCc2ccccc2)n1	-33	69*	9	21	11	0
Nc1nc2ccc([N+](=O)[O-])cc2[nH]1	9	6	-3	x	x	0

Source: PubChem BioAssay (several laboratories)
